S1P3 antag = antagonists of human S1P3 receptor. Q99500. CHO S1P3 NFAT-BLA reporter, FRET fluorescence, antagonist mode. inhibition, % at 4.98 µM. 170,000 tested, 0.27% active;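 active = inhibition above the plate cutoff, the mean inhibition of test wells on that plate plus 3 SD, cut at about 28% in these data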;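 note: cells challenged with S1P at its EC80 of 0.8 µM; blue over green emission ratio from cleaved BLA substrate after 4 h stimulation; 0% = S1P-stimulated wells and 100% = unstimulated DMSO-only wells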
Target sequence (Q99500 whole entry, looked up): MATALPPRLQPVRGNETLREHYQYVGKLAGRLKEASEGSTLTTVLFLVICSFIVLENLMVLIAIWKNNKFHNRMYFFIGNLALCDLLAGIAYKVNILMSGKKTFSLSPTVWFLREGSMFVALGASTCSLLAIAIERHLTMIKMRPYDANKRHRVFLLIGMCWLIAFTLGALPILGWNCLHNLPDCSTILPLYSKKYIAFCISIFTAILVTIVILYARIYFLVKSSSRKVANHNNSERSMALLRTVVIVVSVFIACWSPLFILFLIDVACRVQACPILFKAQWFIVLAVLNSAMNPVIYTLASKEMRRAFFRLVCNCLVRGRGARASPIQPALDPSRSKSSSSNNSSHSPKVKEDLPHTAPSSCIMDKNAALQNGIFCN
BB579 growth dn = reduces growth of yeast BB579 in restrictive medium | S. cerevisiae BB579 growth, OD615, 48 h | inhibition, % at 10 µM | 140,000 tested, 0.51% active | AID 804;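 active = inhibition above a set limit, 3 SD over the mean compound inhibition, cut at about 44% in these data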
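Test system: DeaD yeast strain BB579 / Buffer or medium: restrictive glucose-based CSMM-D medium / Doses: single 10 µM dose / Schedule: 4 h cell preincubation, 48 h compound exposure, 30 °C humidified / Technique: culture absorbance at 615 nm / Controls: amphotericin B positive control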
Yeast life ext = yeast lifespan extension; S. cerevisiae growth with nicotinamide, OD615; deaD strain in restrictive glucose medium; inhibition of the nicotinamide effect, % at 10 µM; 130,000 tested, 0.68% active; AID 775;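 active = inhibition above a set limit, placed 3 SD over the median of all compounds, cut at about 26% in these data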;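 note: 0% = nicotinamide-treated wells and 100% = cells grown without nicotinamide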
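System: DeaD-strain S. cerevisiae / Buffer or medium: CSMM-D, restrictive glucose (dextrose) synthetic minimal medium / Probe or stimulus: nicotinamide, 1.5 mM, co-present with compound / Compound: one concentration, 10 µM, DMSO 0.25% / Incubation: 48 h compound exposure at 30 °C, humidified / Technique: optical density (absorbance) at 615 nm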
The depositor's hits bear a star; / = no result shown. In the library only some 0.98% were active in any assay of this set; here they are far more common.

SMILES	S1P3 antag	BB579 growth dn	Yeast life ext
CCSc1nnc(NC(=O)c2cc(C)on2)s1	6	-10	3
CC(C)c1nnc(NC(=O)c2c(O)c3cccc4c3n(c2=O)CCC4)s1	-20	-33	40*
CC(=O)c1c(C)[nH]c(C(=O)CSc2ccc(F)cc2)c1C	-3	/	/
COc1ccc2[nH]c(=O)c(CN(C(=O)c3cccnc3)c3cc(C)ccc3C)cc2c1	6	/	/
COC(=O)c1cc2sc(Cl)cc2n1CC(=O)Nc1cccc(SC)c1	59*	-36	-11
CCOC(=O)c1c(C)oc2c1c(C(c1cccnc1)N1CCN(C)CC1)c(O)c1ccccc12 (stereo unspecified)	-4	/	/
COc1ccc(/C=C/c2cc(=O)c3cc(Cl)ccc3o2)cc1	-11	-43	0
Cc1ccc(/C=C/C(=O)C2C(=O)c3ccccc3C2=O)cc1	/	-20	42*
CN(Cc1ccon1)Cc1cn(C)nc1-c1ccc2c(c1)OCCO2	2	/	/
Cn1c(-c2c(N)n(CCc3ccccc3)c3nc4ccccc4nc23)nc2ccccc21	/	-48	-17
CCN(CC)C1CCCCC1NS(=O)(=O)c1ccc(Cl)cc1 (stereo unspecified)	-10	9	-15
Cc1ccc(-c2nn(-c3ccccc3)cc2C=O)o1	-15	/	/
Nn1c(SCc2nc3ccccn3c2Br)nnc1-c1cccnc1	-2	-13	-8
COC(=O)Cc1c[nH]c2cccc(OCC(O)CN(Cc3ccc([N+](=O)[O-])cc3)C(C)(C)C)c12 (stereo unspecified)	/	-25	-17
Cc1[nH]n(-c2ccccc2)c(=O)c1C(C[N+](=O)[O-])c1ccc(Cl)cc1 (stereo unspecified)	4	-21	18
Cc1ccc(OCCCOc2cccc3cccnc23)cc1C	/	42	-31
O=C(NCCCN1CCC(Cc2ccccc2)CC1)C1CC(=O)N(C2CCCC2)C1 (stereo unspecified)	104*	-27	-2
Oc1ccc2ccccc2c1C=Nc1ccccc1-c1nc2ccccc2[nH]1	/	-39	39*
C=C(C)COc1ccc(-c2[nH]ncc2-c2ccc(OC)cc2)c(O)c1	2	/	/
Cc1[nH][nH]c(=O)c1N=Nc1ccccc1Cl	-3	/	/
CSC1=N/C(=C\c2c(F)cccc2Cl)C(=O)S1	-1	-20	31*
CNC(=S)N/N=C1\CC(c2ccccc2)Oc2ccccc21 (stereo unspecified)	18	/	/
COc1ccc(Cn2c(-c3ccco3)nc3oc4cc(OC)ccc4c(=O)c3c2=O)cc1	18	-28	19
CC(=O)C1=C(C)NC(=O)NC1/C=C/c1ccccc1 (stereo unspecified)	-5	/	/
O=S(=O)(Cc1ccccc1)NCc1cccnc1	-20	45*	-18
SMILES	S1P3 antag	BB579 growth dn	Yeast life ext
COc1ccc(CC(=O)NNC(=O)Cc2ccc(OC)cc2)cc1	-16	/	/
CC(C)=C1C(=O)NN(c2cccc(Cl)c2)C1=O	2	3	12
Cc1ccc(-n2c(-c3ccccc3)nnc2-c2cccs2)cc1	/	-29	/
O=C(NC(=S)Nc1ccc(S(=O)(=O)Nc2nccs2)cc1)C1CC1	3	/	/
CC1(C)CC(=O)C2=C(C1)OC1=C(C(=O)CC(C)(C)C1)C2c1ccc(O)cc1O	-20	5	42*
COc1ccc(S(N)(=O)=O)cc1C(=O)NCCCN1CCN(c2cccc(Cl)c2)CC1	/	-22	-7
CSc1ccc(CN2CCC(C(=O)NCc3ccc(C)cc3)CC2)cc1	-6	/	/
O=C(COc1ccc(Br)cc1)N1CCN(S(=O)(=O)/C=C/c2ccccc2)CC1	-2	-48	11
C/C(Cn1nnc2ccccc21)=N/OC(=O)c1c(F)cccc1F	-17	/	/
Oc1c(Br)cc(Br)cc1C=Nc1ccc2c(c1)OCO2	0	97*	9
Cc1ccc2[nH]c(=O)c(CN(CC3COCCO3)C(=O)Nc3ccccc3F)cc2c1 (stereo unspecified)	-16	/	/
COc1ccc(C(=O)/C=C2\Sc3ccccc3N2C)cc1	-4	/	/
COC(=O)c1nnn(-c2cccc(Cl)c2)c1C(=O)OC	-2	/	/
CC1(C)CC(=O)C(=Cc2cn(CCC#N)nc2-c2ccc(F)cc2)C(=O)C1	12	7	7
CC(C)NS(=O)(=O)c1ccc(OCC(=O)Nc2ccccc2F)cc1	-24	-32	-1
Cc1ccc(NC(=O)COC(=O)CCC(=O)c2cccs2)cc1	6	-56	-2
COC(=O)C1=C(N)Oc2cc(C)n(CC3CCCO3)c(=O)c2C1c1ccccc1OC (stereo unspecified)	-8	-31	-18
COCCCN(C(=S)Nc1cc(Cl)cc(Cl)c1)C(C)c1ccccn1 (stereo unspecified)	-4	/	/
C=CCn1c(C)cc(C(=O)COc2ncnc3sccc23)c1C	-17	-21	44*
COC(=O)C(F)(Sc1c(C)n(C)n(-c2ccccc2)c1=O)C(F)(F)F (stereo unspecified)	13	-58	-14
O=C(Oc1cc(=O)n2ccccc2n1)c1ccccc1	-3	-17	43*
O=[N+]([O-])c1ccc(/C=C/C2=NN(c3ccccc3)C(c3ccco3)C2)cc1 (stereo unspecified)	-6	-6	2
O=C(NCc1ccccc1)c1ccc(S(=O)(=O)N2CCCC2)cc1	/	-17	2
Cc1ccccc1NC(=O)CSc1nc2c(c(-c3ccco3)c1C#N)CCCC2	79*	-49	-5
CCOC(=O)c1nnn(-c2nonc2N)c1CN1CCc2ccccc2C1	35	-38	62*
SMILES	S1P3 antag	BB579 growth dn	Yeast life ext
CC1CCN(c2nnc(N3CCC(C)CC3)c3ccccc23)CC1	-11	/	/
Oc1c(Cl)cc(Cl)c2cccnc12	-7	/	/
O=[N+]([O-])c1ccc(C2Oc3ccccc3C3CC(c4ccccc4)=NN32)s1 (stereo unspecified)	-7	96*	-5
C=CCN1CCN(C(c2ccc(Cl)cc2)c2nnnn2CCc2ccc(OC)c(OC)c2)CC1 (stereo unspecified)	104*	-42	-11
CCOC(=O)c1c(NC(=O)Cn2cnc3sc(C)c(-c4ccccc4)c3c2=O)sc(C)c1C	-11	-35	6
CCOC(=O)C1=C(C)Nc2nc(SCC)nn2C1c1ccc(OC)cc1 (stereo unspecified)	/	-30	-7
Clc1ccc(CNC2CCCC2)c(Cl)c1	/	-23	-14
O=C1OC2(CCCCC2)OC(=O)C1=CNc1nccs1	17	-16	25
CCC1C(=O)N=C(SCC(=O)Nc2ccccc2)NC1=O (stereo unspecified)	/	51*	/
C#CCn1cc(/C=N/NC(=O)c2cc3ccccc3o2)c2ccccc21	-6	-32	-1
Cc1ccc(N=Nc2ccc(O)c3ncccc23)cc1	3	55*	0
COc1ccc(-c2cc3nc(-c4ccccc4)cc(N4CCC5(CC4)OCCO5)n3n2)cc1	54*	-12	-21
CS(=O)(=O)N1CCN(C(=O)c2ccccc2F)CC1	-10	50*	-7
Cc1ccc(/C=C/C(=O)N2CC(=O)Nc3ccccc32)o1	14	/	/
Cc1ccccc1-n1c(N)c(C(=O)Nc2ccc(F)cc2)sc1=S	-3	/	/
C=C(C)COc1ccc(-c2[nH]ncc2Oc2cccc(OC)c2)c(O)c1	-19	75*	-31
COc1ccccc1NC(=O)CCN1CCCCCC1	2	-37	-3
Cc1ccc(C(=O)Oc2ccc(Cl)c3cccnc23)cc1[N+](=O)[O-]	/	68*	-28
COc1ccc([N+](=O)[O-])cc1NC(=O)/C=C/C(=O)O	-10	-17	-3
CCOC(=O)c1cc2sc(C)cc2n1CC(=O)Nc1cccc(C)c1C	-2	-29	-5
O=C1C=C(NCC2CCCO2)CC(c2ccccc2)C1 (stereo unspecified)	-50	-8	-8
COc1ccc(C(=O)C(CN2CCOCC2)c2ccccc2)cc1F (stereo unspecified)	2	-42	79*
